# A selection: hits, their analogues and other compounds. The true share with any hit is near 1.9%.
# proCasp3 act = activators of human procaspase-3; activation, % at 8.5 µM; recombinant procaspase-3 D3A, Ac-DEVD-pNA absorbance 405 nm; AID 463141; 0.11% of 330,000 active;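 active means activation above the mean of all tested compounds plus 3 SD, cut at about 21% in these data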
#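 Compound: 8.5 µM single point, 0.8% DMSO / Material: Autoprocessing-dead procaspase-3 D3A mutant enzyme / Timing: 1 h preincubation plus 2 h reaction at 25 °C / Medium: Zinc-free HEPES/NaCl buffer with 0.01% Triton X-100 at pH 7.4 / Technique: 405 nm absorbance of p-nitroaniline, reads at 0 and 120 min / Repeats: one well per compound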
# IDE cell activ = IDE (human) activation, cell-based | HEK cells, FAbeta-B cleavage, fluorescence polarization; 0% vehicle, 100% cell-free pure enzyme wells | 0.073% of 340,000 active | activation, % at 5.96 µM | P14735;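 active means activation above the mean of all tested compounds plus 3 SD, set per screening campaign, cut at about 17% in these data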
# procasp7 counter = counter-screen for procaspase-3 activators: activators of human procaspase-7 | 0.093% of 330,000 active | recombinant procaspase-7, Ac-DEVD-pNA absorbance 405 nm; D23A/D198A/D206A triple mutant, cannot self-cleave; scale: DMSO 0, 5 µM enzyme 100 | activation, % at 8.5 µM | P55210;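 active means percent activation above the screen-wide mean plus 3 SD, cut at about 25% in these data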
# Target sequence (P55210 whole entry D23A/D198A/D206A): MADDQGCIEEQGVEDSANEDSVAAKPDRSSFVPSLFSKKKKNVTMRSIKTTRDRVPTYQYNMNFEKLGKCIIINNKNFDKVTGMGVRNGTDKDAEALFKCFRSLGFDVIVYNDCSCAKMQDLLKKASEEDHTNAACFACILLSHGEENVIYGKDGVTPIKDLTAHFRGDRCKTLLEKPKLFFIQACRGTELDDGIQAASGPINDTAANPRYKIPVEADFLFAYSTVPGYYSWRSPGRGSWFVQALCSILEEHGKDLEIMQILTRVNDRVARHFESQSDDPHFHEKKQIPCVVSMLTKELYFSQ
#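 Assay system: Uncleavable procaspase-7 mutant enzyme; Input: 2 µM procaspase-7 mutant as dispensed; Also added: DEVD-pNA substrate; Medium: Zinc-free HEPES pH 7.4 with 300 mM NaCl, 0.01% Triton X-100; Timing: 1 h compound preincubation, 2 h substrate cleavage, 25 °C; Measured by: Epi-absorbance of released pNA at 405 nm, two timepoints.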
# IDE cell inh = inhibitors of human insulin-degrading enzyme in cells | HEK cells, FAbetaB cleavage, fluorescence polarization | inhibition, % at 5.59 µM | 0.41% of 320,000 active | AID 434962;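 active means percent inhibition above the average of all tested compounds plus 3 SD, set per screening campaign, cut at about 16% in these data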;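 further: IDE supplied by intact live HEK cells; FP after avidin binding of uncleaved biotin substrate so inhibition keeps polarization high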
# UBC13 inh = human UBC13 polyubiquitination inhibition | P61088 | UBC13 polyubiquitin chain formation, TR-FRET | inhibition, % at 20 µM | 0.47% of 330,000 active | AID 485273; in the data active means inhibition above about 45%, passing the limit was not always enough
# Target sequence (P61088 whole entry, looked up): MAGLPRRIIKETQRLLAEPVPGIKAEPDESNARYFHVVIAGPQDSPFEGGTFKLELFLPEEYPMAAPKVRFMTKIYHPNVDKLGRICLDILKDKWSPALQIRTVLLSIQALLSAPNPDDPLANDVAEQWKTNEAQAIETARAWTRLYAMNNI
# PHOSPHO1 block = blocks human PHOSPHO1 phosphatase activity; inhibition, % at 13.3 µM; Q8TCT1; 1.1% of 290,000 active; recombinant PHOSPHO1, absorbance phosphatase assay; in the data active means inhibition above about 60%
# Numbers stand for hits; n = inactive; x = no result shown.
SMILES,proCasp3 act,IDE cell activ,procasp7 counter,IDE cell inh,UBC13 inh,PHOSPHO1 block
CCN(CC)c1ccc(NC(=O)c2ccccc2)cc1S(=O)(=O)Nc1ccccc1OC,n,n,n,n,n,95
COc1ccc(/C=N/NC(=O)c2cccc3ccccc23)c(OC)c1OC,n,x,n,n,n,x
COc1cc(OC)cc(N(C(=O)c2snc(C(N)=O)c2N)C(C(=O)NCC2CCCO2)c2ccc(C)o2)c1 (stereo unspecified),n,n,n,n,n,n
Cc1ccc(S(=O)(=O)NC(=O)Nc2cccc(C)n2)cc1,n,x,n,n,n,n
CCCc1cc(=O)oc2cc(OCC(=O)N3C[C@H]4C[C@@H](C3)c3cccc(=O)n3C4)c(Cl)cc12,n,n,n,n,n,n
Cc1cc(-c2ccccc2)c2c(=O)n(-c3ccccc3)[nH]c2n1,n,n,n,n,n,n
Cc1cc(OC(=O)c2ccccc2Cl)c([N+](=O)[O-])c(=O)[nH]1,n,n,n,n,n,n
NC(=O)c1c(NC(=O)CSc2nnc(-c3ccco3)n2-c2ccccc2)sc2c1CCC2,n,n,n,n,n,81.6
c1cc(N2CCCC2)ccc1C(c1nnnn1C1CCCCC1)N1CCOCC1 (stereo unspecified),n,n,n,n,n,92
CC(C)(C)c1ccc(C(=O)NCc2nnc(SCC(=O)NC3CCCCC3)o2)cc1,n,n,n,n,n,n
CCn1c(SCC(=O)N2CCN(c3ccc(F)cc3)CC2)nc2ccccc2c1=O,n,n,n,n,n,n
CC1CCN(S(=O)(=O)c2ccc(NC(=O)CCN3C(=O)c4ccccc4C3=O)cc2)CC1,n,n,n,n,n,n
COc1ccccc1-n1cnnc1SCC(=O)N1CCN(S(=O)(=O)c2ccccc2)CC1,n,n,n,n,n,88
Cc1ccc(-n2c(Cc3cccn3C)nnc2SCC(=O)NCc2ccco2)cc1,n,n,n,n,n,78
COc1ccc(NC(=S)Nc2ccc(OC)cc2OC)c(OC)c1,n,n,n,n,n,64.1
CCC(C)c1ccccc1OCC(=O)NN1C(=O)c2ccccc2C1=O (stereo unspecified),n,n,n,n,n,n
CC(=O)c1coc2c1cc(O)c1ccccc12,n,n,n,n,n,64.4
Fc1cc(F)c(NC(=S)N2CCOCC2)c(F)c1,n,n,n,n,n,n
CCN(CC(=O)Nc1c(F)cccc1F)C(=O)C1CCN(S(=O)(=O)c2ccccc2C(=O)OC)CC1,x,n,x,x,x,x
CCOC(=O)C1=C(C)Nc2nc(=S)[nH]n2C1c1ccc(Cl)cc1 (stereo unspecified),x,n,x,x,n,97
Nc1nonc1-n1nnc(C(=O)N/N=C/c2ccccn2)c1CNc1ccccc1,n,n,n,n,n,n
C1CSC2(N1)C1CC3CC2CC(C1)C31NCCS1 (stereo unspecified),n,n,n,n,n,61.1
CCC(Sc1nnc(-c2ccc(C)c(Cl)c2)n1CC)C(=O)Nc1nccs1 (stereo unspecified),n,n,n,n,n,62.4
Cc1cc2nc(CCN(Cc3cccnc3)C(=S)Nc3ccccc3)[nH]c2cc1C,n,n,n,n,n,92.5
COc1cccc(NC(=O)C2CCC(CNS(=O)(=O)c3cccc4cccnc34)CC2)c1 (stereo unspecified),n,n,n,n,n,n
SMILES,proCasp3 act,IDE cell activ,procasp7 counter,IDE cell inh,UBC13 inh,PHOSPHO1 block
CCOC(=O)/C(=C\c1ccc(N2CCC(c3ccccc3)=N2)cc1)C(C)=O,x,n,x,x,x,x
O=C(O)c1cccc(N=C2NC(=O)C(CO)(CO)S2)c1,n,n,n,n,n,n
CCC(=O)C(C#N)(c1ccc(OC)c(OC)c1)C(C)C (stereo unspecified),n,n,n,n,n,x
O=C(c1ccco1)N1CCN(c2c(-c3ccccc3)c3cc(Cl)ccc3[nH]c2=O)CC1,n,n,n,n,n,n
Cc1cccc(CS(=O)(=O)c2ncc(Cl)c(C(=O)Nc3c(C)cccc3C)n2)c1,n,n,n,n,n,n
CCn1c(SCC(=O)N2CCN(c3ccc(Cl)cc3)CC2)nc2ccccc2c1=O,n,n,n,n,n,66
COc1ccc(Cl)cc1NC(=O)CN(C)C(=O)c1ccc(N2CCCCCC2)c([N+](=O)[O-])c1,n,n,n,n,n,x
Nc1cc(N)nc(SCCOc2ccccc2)n1,n,23.3,n,n,n,n
COc1ccc(S(=O)NC2CCCCC2)c(OC)c1C (stereo unspecified),n,n,n,n,n,87

# High-throughput results from PubChem.
